Among the data in ChEMBL document CHEMBL3871273, “p-Terphenyl Derivatives from the Endolichenic Fungus Floricola striata” (2016) are MIC80 and Activity values, retold here.

Holding throughout (format): functional
Assay [1] deals with Candida albicans. Kind of assay: Antifungal activity against Candida albicans SC5314 after 48 hrs by broth microdilution method. As to conditions: SC5314, 48 h. The procedure, abridged: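 C. albicans SC5314 grown overnight, then set at (2−5) × 10^3 cells/mL in RPMI 1640. Compounds added at final 2 to 128 μg/mL, 35 °C for 48 h, following CLSI M27A3. OD600 read on a plate reader. MIC taken as the concentration giving 80% growth reduction.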

Assay [2] deals with Candida albicans. Put plainly: Induction of disruption of plasma membrane integrity in Candida albicans assessed as decrease in fluorescence intensity at 8 ug/ml after 3 hrs by DPH-staining based spectrofluorophotometric analysis. The method in brief: (§1)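 Cells at 1 × 10^6/mL in YPD treated 3 h (0, 4, 8, 16, 32 μg/mL; amphotericin B 8 μg/mL as positive control). Fixed in 0.37% formaldehyde 30 min, washed in PBS, freeze-thawed in liquid nitrogen. Stained with 1 μM DPH 45 min at 30 °C, washed. Fluorescence read at ex 350/em 450 nm and expressed as relative fluorescence. Means ± SD.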

The test system of assay [3] is Candida albicans. Put plainly: Fungicidal activity against Candida albicans SC5314 at 16 ug/ml up to 12 hrs by YPD-based colony counting method. The procedure, abridged: (§2)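 Overnight SC5314 cells washed and resuspended at 1 × 10^6 cells/mL in MOPS-buffered RPMI 1640. Compound added at final 8, 16 and 32 μg/mL, shaken at 30 °C. Aliquots taken at 0, 0.5, 1, 2, 3, 4, 5, 6, 7, 8 and 12 h, washed, diluted and plated on YPD agar for viable colony counts. Means ± SD.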

The subject of assay [4] is Candida albicans. Kind of assay: Induction of disruption of plasma membrane integrity in Candida albicans assessed as increase in fluorescence intensity after 3 hrs by propidium iodide-staining based FACS analysis. The method in brief:
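Log-phase C. albicans harvested and suspended in RPMI 1640, then treated 3 h at 30 °C (amphotericin B 8 μg/mL as positive control). Stained with 5 μM propidium iodide for 30 min at room temperature. Cell fluorescence measured by flow cytometry.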

Assay [5] deals with Candida albicans. Kind of assay: Induction of disruption of plasma membrane integrity in Candida albicans assessed as decrease in fluorescence intensity after 3 hrs by DPH-staining based spectrofluorophotometric analysis. The procedure, abridged: as §1
Assay [6] deals with Candida albicans. Kind of assay: Fungicidal activity against Candida albicans SC5314 at 32 ug/ml up to 2 hrs by YPD-based colony counting method. The method in brief:
as §2

The MIC80 is an inhibitory concentration at the 80% level, which refers to growth in some studies and to a panel of isolates in others.

Converted amounts (≈) assume the structure as drawn. The source made the active and inactive calls. No cut-off for these calls is given here. A value given as a limit tells only on which side of the number the result lay.

On to `COC1=C(c2ccccc2)C(=O)C=C(c2ccccc2)C1=O` [BETULINAN C], for which the MIC80 in the assay with Candida albicans [1] was more than 128 µg/mL.
As for `COC1=C(c2ccccc2)C(=O)C2=C(C1=O)c1ccccc1CO2` [BETULINAN B], the MIC80 against Candida albicans [1] is more than 128 µg/mL.
Still for that read-out and setting: next, `O=C1C=C(c2ccccc2)C(=O)C2=C1c1ccccc1CO2`: more than 128 µg/mL.
As for `C[C@@H]1[C@H](O)[C@@H](C)/C=C/C=C/C=C/C=C/C=C/C=C/C=C/[C@H](O[C@@H]2O[C@H](C)[C@@H](O)[C@H](N)[C@@H]2O)C[C@@H]2O[C@](O)(C[C@@H](O)C[C@@H](O)[C@H](O)CC[C@@H](O)C[C@@H](O)CC(=O)O[C@H]1C)C[C@H](O)[C@H]2C(=O)O`, in the assay on Candida albicans [2], the outcome was Active.
Regarding `COC12Oc3ccc(O)cc3C1(O)C(=O)C=C(c1ccccc1)C2=O` (stereo not drawn), the MIC80 against Candida albicans [1] was more than 128 µg/mL.
Consider `COc1c(O)c(-c2ccccc2)cc(O)c1-c1cc(O)ccc1O`, for which the MIC80 in the assay on Candida albicans [1] is 64 µg/mL (≈ 197 µM).
On the same count and under the same terms, next, `COC1=C(c2cc(O)ccc2O)C(=O)C=C(c2ccccc2)C1=O`: 64 µg/mL (≈ 199 µM).
In the assay with Candida albicans [1], `Oc1cc(-c2ccccc2)c(O)c2c1-c1ccccc1CO2` displayed an MIC80 of more than 128 µg/mL.
In turn, `COC1=C(c2ccccc2)C(=O)c2oc3ccccc3c2C1=O` came in with an MIC80 in the assay on Candida albicans [1] of more than 128 µg/mL.
`COC1=C(c2ccccc2O)C(=O)C=C(c2ccccc2)C1=O`: the Activity is 99.8% with Candida albicans [3], “Dose-dependent effect” in the assay with Candida albicans [4] and “Dose-dependent effect” in the assay with Candida albicans [5]. Also, the MIC80 against Candida albicans [1] turned out to be 8 µg/mL (≈ 26.1 µM). Moreover, the result with Candida albicans [6] was Active.
In the case of `COc1c(O)c(-c2ccccc2)cc(O)c1-c1ccc(O)cc1`, in the assay on Candida albicans [1], the MIC80 stood at 16 µg/mL (≈ 51.9 µM).
The compound `COC1=C(c2ccc(O)cc2)C(=O)C=C(c2ccccc2)C1=O` yielded an MIC80 against Candida albicans [1] of 8 µg/mL (≈ 26.1 µM).
The compound `COC1(OC)C2C(=O)C=C(c3ccccc3)C1(O)Oc1ccc(O)cc12` (stereo not drawn) gave an MIC80 in the assay with Candida albicans [1] of more than 128 µg/mL.
Consider `COc1c(O)c(-c2ccccc2)cc(O)c1-c1ccccc1`, for which the MIC80 against Candida albicans [1] is more than 128 µg/mL.
